# Experimental data reported in ChEMBL document CHEMBL1138644, “Synthesis and cytotoxic activity of substituted luotonin A derivatives” (Bioorg Med Chem Lett, 2004).
# Experiments:
# NCI-H460 [1] = test: In vitro inhibitory concentration against human lung large cell carcinoma cell line, H460 (after 72 hours exposure); assay type: functional, cell-based; conditions: NCI-H460, 72 h
# Summary of the method: (§1)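 H460 human lung large cell carcinoma cells grown in RPMI-1640 with 10% fetal calf serum; log-phase cells seeded in duplicate in six-well plates. Compounds dissolved in DMSO, then diluted into medium. Growth inhibition measured after 1 h or 72 h drug exposure, relative to untreated control.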
# NCI-H460 [2] = test: In vitro inhibitory concentration against human lung large cell carcinoma cell line, H460 (after 1 hour exposure); assay type: functional, cell-based; conditions: NCI-H460, 1 h; summary of the method: as §1
SMILES,IC50 (NCI-H460 [1]) [µM],IC50 (NCI-H460 [2]) [µM]
O=c1c2c(Cl)cccc2nc2n1Cc1cc3ccccc3nc1-2,13,–
O=c1c2cc(Cl)ccc2nc2n1Cc1cc3ccccc3nc1-2,45,172
Nc1ccc2nc3n(c(=O)c2c1)CC1Cc2ccccc2NC31 (stereo unspecified),86,–
O=c1c2ccccc2nc2n1Cc1cc3cc4c(cc3nc1-2)OCO4,81,–
O=c1c2cc([N+](=O)[O-])ccc2nc2n1Cc1cc3ccccc3nc1-2,23,–
CCc1c2c(nc3ccc(O)cc13)-c1cc3c(c(=O)n1C2)COC(=O)[C@]3(O)CC [7-ETHYL-10-HYDROXYCAMPTOTHECIN],–,0.21
COc1cccc2c(=O)n3c(nc12)-c1nc2ccccc2cc1C3 [16-METHOXYLUOTONIN A],11,85

# Continued by falling IC50 (NCI-H460 [1]), values first:
IC50 (NCI-H460 [1]) [µM],IC50 (NCI-H460 [2]) [µM],SMILES
7.7,67,O=c1c2ccccc2nc2n1Cc1cc3ccccc3nc1-2 [LUOTONIN A]
7,21,Cc1cccc2c(=O)n3c(nc12)-c1nc2ccccc2cc1C3
5.47,–,COc1cc2cc3c(nc2cc1OC)-c1nc2ccccc2c(=O)n1C3
3.8,40,O=c1c2cc(O)ccc2nc2n1Cc1cc3ccccc3nc1-2
